In assay [1] the target is Nitric oxide synthase 1 (Rattus norvegicus) (UniProt P29476). Kind of assay: Percentage inhibition of rat striatal neural nitric oxide synthase (nNOS) activity at 1 mM by quantifying L-[3H]citrulline production. An outline of the steps: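 Striatal homogenate was made in pH 7.6 Tris buffer with DTT and protease inhibitors, then spun 1000g for 5 min. Supernatant was incubated with 25 mM Tris, 1 mM DTT, 30 μM H4-biopterin, 10 μM FAD, 0.1 mM CaCl2, 10 μM L-arginine plus 50 nM L-[3H]-arginine, 0.75 mM NADPH and compound at 1 mM final in DMSO, 37 °C, 30 min. L-[3H]-citrulline separated on Dowex-50W and counted. NADPH-free blank subtracted. Three experiments in triplicate.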
Nitric oxide synthase 1 (Rattus norvegicus), sequence (P29476 whole entry): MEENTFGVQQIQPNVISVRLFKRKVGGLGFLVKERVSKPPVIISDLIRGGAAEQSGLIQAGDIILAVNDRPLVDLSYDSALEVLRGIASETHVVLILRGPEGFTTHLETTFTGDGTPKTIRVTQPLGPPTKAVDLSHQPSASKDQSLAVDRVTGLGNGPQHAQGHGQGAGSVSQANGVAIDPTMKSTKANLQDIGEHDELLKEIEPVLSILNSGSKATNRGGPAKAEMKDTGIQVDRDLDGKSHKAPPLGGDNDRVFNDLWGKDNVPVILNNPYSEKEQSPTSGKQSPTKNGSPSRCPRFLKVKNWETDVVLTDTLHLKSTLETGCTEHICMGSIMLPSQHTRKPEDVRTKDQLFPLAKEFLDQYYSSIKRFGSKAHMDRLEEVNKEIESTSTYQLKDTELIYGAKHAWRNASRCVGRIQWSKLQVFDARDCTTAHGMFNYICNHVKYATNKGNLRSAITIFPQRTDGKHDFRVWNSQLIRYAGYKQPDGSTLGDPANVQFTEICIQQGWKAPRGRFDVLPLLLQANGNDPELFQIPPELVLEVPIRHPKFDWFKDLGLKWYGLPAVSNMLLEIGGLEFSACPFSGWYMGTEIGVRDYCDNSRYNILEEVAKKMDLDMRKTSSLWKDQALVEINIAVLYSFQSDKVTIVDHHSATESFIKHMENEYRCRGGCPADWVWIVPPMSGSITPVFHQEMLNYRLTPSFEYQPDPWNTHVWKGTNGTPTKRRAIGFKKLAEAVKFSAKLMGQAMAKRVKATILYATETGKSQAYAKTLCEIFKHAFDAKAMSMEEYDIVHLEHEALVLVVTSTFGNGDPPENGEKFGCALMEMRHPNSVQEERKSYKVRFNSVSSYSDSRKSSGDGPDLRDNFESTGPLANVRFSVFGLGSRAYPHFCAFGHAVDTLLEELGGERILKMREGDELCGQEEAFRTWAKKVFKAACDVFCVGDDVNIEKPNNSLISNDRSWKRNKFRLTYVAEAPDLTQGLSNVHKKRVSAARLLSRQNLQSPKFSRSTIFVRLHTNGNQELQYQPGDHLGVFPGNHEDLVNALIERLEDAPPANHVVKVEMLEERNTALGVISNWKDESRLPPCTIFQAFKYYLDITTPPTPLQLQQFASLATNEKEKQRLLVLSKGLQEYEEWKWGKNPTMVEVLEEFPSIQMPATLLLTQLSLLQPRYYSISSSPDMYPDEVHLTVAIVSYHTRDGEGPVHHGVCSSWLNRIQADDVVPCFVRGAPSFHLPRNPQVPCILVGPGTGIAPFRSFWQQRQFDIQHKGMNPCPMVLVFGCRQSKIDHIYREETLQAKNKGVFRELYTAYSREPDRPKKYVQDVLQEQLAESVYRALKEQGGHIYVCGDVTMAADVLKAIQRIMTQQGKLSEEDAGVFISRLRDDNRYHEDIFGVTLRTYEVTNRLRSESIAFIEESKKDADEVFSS

Assay [2] deals with Kynurenine 3-monooxygenase (Rattus norvegicus) (UniProt O88867). Kind of assay: Percent activity of rat striatal kynurenine 3-hydroxylase (KYN3OH) activity at 1 mM by quantifying 3-hydroxykynurenine production.
Kynurenine 3-monooxygenase (Rattus norvegicus), sequence (O88867 whole entry, looked up): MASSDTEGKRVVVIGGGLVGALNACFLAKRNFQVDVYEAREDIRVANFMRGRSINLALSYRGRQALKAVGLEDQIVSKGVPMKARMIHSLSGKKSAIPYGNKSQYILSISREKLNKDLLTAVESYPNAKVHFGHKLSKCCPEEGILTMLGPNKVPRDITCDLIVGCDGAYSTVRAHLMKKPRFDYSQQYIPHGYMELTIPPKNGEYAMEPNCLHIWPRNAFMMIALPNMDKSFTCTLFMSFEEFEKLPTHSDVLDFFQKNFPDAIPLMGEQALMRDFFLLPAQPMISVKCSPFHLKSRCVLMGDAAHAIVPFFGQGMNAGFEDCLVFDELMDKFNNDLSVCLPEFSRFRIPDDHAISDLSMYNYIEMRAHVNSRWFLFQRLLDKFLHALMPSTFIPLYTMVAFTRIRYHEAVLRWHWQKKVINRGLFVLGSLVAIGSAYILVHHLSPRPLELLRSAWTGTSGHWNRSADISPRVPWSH

Experimental findings from ChEMBL document CHEMBL1140421, “Kynurenamines as neural nitric oxide synthase inhibitors” (J Med Chem, 2005) are described below.

As usually defined, the inhibition is the share of the control response that was lost under treatment. The low end stands for little suppression, the high end for strong suppression.

As to `Nc1ccc(Cl)cc1C(=O)CCNC(=O)C1CC1`, in assay [1], the inhibition was determined as 23.3%. As to `CCCCC(=O)NCCC(=O)c1cc(OC)ccc1N`, the % activity in assay [2] is 97.2%. In addition, in assay [1], the inhibition stood at 39.6%. In assay [1], `CC(=O)NCCC(=O)c1cc(Cl)ccc1N` had an inhibition of 31.7%. Turning to `COc1ccc(N)c(C(=O)CCNC(=O)C2CCCCC2)c1`, the % activity in assay [2] worked out at 99.6%. The inhibition in assay [1] was 48.2%.

As to `CCCC(=O)NCCC(=O)c1cc(OC)ccc1N`, in assay [1], the inhibition was found to be 42.8%.

In the case of `COc1ccc(N)c(C(=O)CCNC(=O)C2CC2)c1`, in assay [2], the % activity amounted to 99.9%. The molecule further gave an inhibition in assay [1] of 40.4%. In assay [1], `Nc1ccc(Cl)cc1C(=O)CCNC(=O)c1ccccc1` displayed an inhibition of 21.7%. As to `COc1ccc(N)c(C(=O)CCNC(=O)C2CCC2)c1`, the % activity in assay [2] turned out to be 92.2%. The molecule also displayed an inhibition in assay [1] of 33.7%. Consider `COc1ccc(N)c(C(=O)CCNC(C)=O)c1`, for which the % activity in assay [2] came out at 102%. This molecule displayed an inhibition in assay [1] of 65.4%. In the same order, the values of `COc1ccc(N)c(C(=O)CCNC(=O)c2ccccc2)c1` are 97.2% and 46.5%. For `CCC(=O)NCCC(=O)c1cc(OC)ccc1N` the same measures were 99.4% and 50.9%. For `COc1ccc(N)c(C(=O)CCNC(=O)C2CCCC2)c1` the same measures were 96.3% and 45%.
